Laboratory results from ChEMBL document CHEMBL5352427, “Isoquinolone derivatives as lysophosphatidic acid receptor 5 (LPA5) antagonists: Investigation of structure-activity relationships, ADME properties and analgesic effects” (Eur J Med Chem, 2022).
Values after ≈ are worked out from the molar mass of the structure shown. Active and inactive are the calls of the source.

Columns and labels:
[1] = target: T1, Lysophosphatidic acid receptor 5 (Homo sapiens, UniProt Q9H1C0); experiment: Antagonist activity at human LPA5 receptor expressed in RH7777 cells assessed as inhibition of EC80 concentration of hexadecyl LPA-induced calcium mobilization incubated for 15 mins by FLIPR method; assay type: functional, cell-based
T1 sequence (Q9H1C0 whole entry): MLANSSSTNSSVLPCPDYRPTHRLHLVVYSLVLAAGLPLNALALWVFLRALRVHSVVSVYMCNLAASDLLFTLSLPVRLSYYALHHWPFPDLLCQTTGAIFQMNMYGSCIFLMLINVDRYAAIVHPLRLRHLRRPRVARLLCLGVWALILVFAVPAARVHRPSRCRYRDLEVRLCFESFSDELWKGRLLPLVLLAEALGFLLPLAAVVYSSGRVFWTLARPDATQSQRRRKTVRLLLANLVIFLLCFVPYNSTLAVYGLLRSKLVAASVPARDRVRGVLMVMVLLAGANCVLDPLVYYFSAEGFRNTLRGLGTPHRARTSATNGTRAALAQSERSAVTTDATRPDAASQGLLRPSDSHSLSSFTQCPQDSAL

[2] = Effect on locomotory activity in opioid-induced hyperalgesia Sprague-Dawley rat model at 17.8 mg/kg, ip measured for 60 mins by infrared motion-sensor analysis; assay type: toxicity, organism-based; conditions: in vivo, 1 h
In short: (§1)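 Handled ≥3 days; rats pretreated 60 min with vehicle or 17.8 mg/kg i.p., then placed in activity chambers and locomotion recorded for 60 min.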

[3] = Drug concentration in Sprague-Dawley rat brain at 17.8 mg/kg, ip measured after 30 mins by LC-MS/MS analysis; assay type: ADME, organism-based; conditions: read-out: Ct
In short: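 Male Sprague-Dawley rats (258–277 g) given 17.8 mg/kg i.p. in 5% Cremophor/5% ethanol/saline; at 30 min two rats anesthetized with isoflurane, cardiac blood taken, PBS-perfused; brains homogenized 1:4 (w/v) in 25% isopropanol and quantified by LC-MS/MS.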

[4] = target: T2, Lysophosphatidic acid receptor 3 (Homo sapiens) (UniProt Q9UBY5); experiment: Antagonist activity at human LPA3 receptor expressed in CHO cells assessed as inhibition of LPA-induced calcium mobilization at 10 uM incubated for 15 mins by FLIPR analysis relative to control; assay type: functional, cell-based
T2 sequence (whole entry): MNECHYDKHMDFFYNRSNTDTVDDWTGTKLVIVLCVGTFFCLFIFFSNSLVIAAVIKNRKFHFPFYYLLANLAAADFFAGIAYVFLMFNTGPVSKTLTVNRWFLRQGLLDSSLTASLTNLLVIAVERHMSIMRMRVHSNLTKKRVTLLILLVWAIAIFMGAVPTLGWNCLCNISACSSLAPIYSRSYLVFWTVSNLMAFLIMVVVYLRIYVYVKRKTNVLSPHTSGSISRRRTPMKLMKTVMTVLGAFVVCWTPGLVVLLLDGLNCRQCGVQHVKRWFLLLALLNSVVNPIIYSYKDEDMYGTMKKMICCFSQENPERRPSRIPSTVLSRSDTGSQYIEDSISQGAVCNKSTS
In short: (§2)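 Calcium mobilization in CHO cells overexpressing LPA1, LPA2 or LPA3, run by a contract lab under its own protocols; compounds tested at single 10 μM.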

[5] = Aqueous solubility of compound at pH 7.4; assay type: physicochemical; conditions: aqueous medium
In short: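 Kinetic solubility: 20 mM DMSO stock diluted into PBS (1 mM KH2PO4, 3 mM Na2HPO4, 155 mM NaCl) to a target of 400 μM; triplicates quantified by LC-MS/MS against matrix-matched standards.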

[6] = Apparent permeability across apical to basolateral side in MDCK-MDR1 cells incubated for 90 mins by LC-MS/MS analysis; assay type: ADME, cell-based, Canis lupus familiaris; conditions: dog, mdck-mdr1, 1.5 h
In short: (§3)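 MDCK-MDR1 cells (passage 5) grown 3 days on Transwell polycarbonate inserts; transport buffer HBSS/10 mM HEPES/0.25% BSA pH 7.4, 30 min preincubation 37 °C with TEER check. 10 μM test article added apical (A-to-B) or basolateral (B-to-A); receiver sampled at 30, 60, 90 min, LC-MS/MS. Papp = (dQ/dt)/(A·Ci); efflux ratio B-to-A/A-to-B. Atenolol, propranolol, digoxin references.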

[7] = target: T1, Lysophosphatidic acid receptor 5; experiment: Antagonist activity at human LPA5 receptor expressed in RH7777 cells assessed as inhibition of EC80 concentration of hexadecyl LPA-induced calcium mobilization incubated for 15 mins by FLIPR method relative to hexadecyl LPA; assay type: functional, cell-based; conditions: filed as antagonist
[8] = target: T1, Lysophosphatidic acid receptor 5; experiment: Agonist activity at human LPA5 receptor expressed in RH7777 cells assessed as calcium mobilization incubated for 15 mins by FLIPR method; assay type: functional, cell-based
In short: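 RH7777 cells stably expressing hLPA5, plated 20,000/well in 0.2% FBS medium 18–20 h, loaded 45 min at 37 °C with Calcium 5 dye in HBSS/20 mM HEPES/2.5 mM probenecid pH 7.4. […] Duplicates.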

[9] = system: Rattus norvegicus; experiment: Antiallodynic activity in CCI surgery neuropathic pain induced Sprague-Dawley rat neuropathic pain model assessed as reversal of hypersensitivity condition at 17.8 mg/kg, ip measured after 10 days; assay type: functional; conditions: time 10 day
In short: (§4)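 Adult male Sprague-Dawley rats (230–280 g, n=6/group) given CCI under i.p. ketamine 75 mg/kg/xylazine 5 mg/kg: four chromic gut ligatures about 1 mm apart on the right sciatic nerve. Drug given i.p. (1–2 ml/kg) in 20% DMSO/10% emulphor/saline. Mechanical paw withdrawal threshold measured every 30 min (26 g cutoff). Reported as mean ± SEM, two-way ANOVA.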

[10] = target: T1, Lysophosphatidic acid receptor 5; experiment: Antagonist activity at human LPA5 receptor expressed in RH7777 cells assessed as inhibition of EC80 concentration of LPA-induced cAMP accumulation preincubated for 30 mins followed by Eu-cAMP tracer addition and measured after 1 hr by TR-FRET assay relative to hexadecyl LPA; assay type: functional, cell-based; conditions: filed as antagonist
In short: (§5)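 hLPA5-RH7777 cells, switched to 0.2% FBS medium 20 h prior, lifted with versene, 2,000 cells/well in HBSS/5 mM HEPES/0.1% BSA/0.5 mM IBMX pH 7.4. Compound dilutions with hexadecyl LPA 16:0 EC80 (300 nM) plus forskolin, 30 min room temperature; LANCE Ultra Eu-cAMP tracer/ULight-anti-cAMP 1 h; TR-FRET 665 nm converted to cAMP via standard curve. Three-parameter logistic IC50; ≥3 experiments in duplicate.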

[11] = target: Lysophosphatidic acid receptor 4 (Homo sapiens) (UniProt Q99677); experiment: Antagonist activity at human LPA4 receptor expressed in CHO cells assessed as inhibition of LPA-induced calcium accumulation preincubated for 30 mins followed by Eu-cAMP tracer addition and measured after 1 hr by TR-FRET assay relative to hexadecyl LPA; assay type: functional, cell-based
Lysophosphatidic acid receptor 4 (Homo sapiens), sequence (Q99677 whole entry): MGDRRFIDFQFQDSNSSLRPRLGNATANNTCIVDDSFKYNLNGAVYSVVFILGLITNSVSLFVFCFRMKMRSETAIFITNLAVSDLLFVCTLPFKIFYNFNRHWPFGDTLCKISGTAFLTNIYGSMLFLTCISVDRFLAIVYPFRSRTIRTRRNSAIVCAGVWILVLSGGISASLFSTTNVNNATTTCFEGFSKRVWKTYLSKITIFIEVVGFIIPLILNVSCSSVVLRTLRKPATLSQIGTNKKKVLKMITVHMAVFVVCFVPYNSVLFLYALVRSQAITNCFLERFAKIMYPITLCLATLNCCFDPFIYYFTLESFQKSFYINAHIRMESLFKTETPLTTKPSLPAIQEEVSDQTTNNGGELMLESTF

[12] = system: Rattus norvegicus; experiment: Antiallodynic activity in CCI surgery-induced Sprague-Dawley rat neuropathic pain model assessed as reduction in paw withdrawal threshold at 17.8 mg/kg, ip measured after 5 hrs; assay type: functional; parameters: scale not given: the % may be the effect or the level left; in short: as §4
[13] = system: Rattus norvegicus; experiment: Antinociceptive activity against in opioid-induced hyperalgesia Sprague-Dawley rat model assessed as reduction in mechanical hyperalgesia induced hypersensitivity at 5.6 to 17.8 mg/kg, ip and measured after 5 hrs; assay type: functional, organism-based; conditions: dose 5.6-17.8 mg/kg
In short: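 Opioid-induced hyperalgesia: after baselines on D−1 and D0, rats given four s.c. fentanyl injections of 0.06 mg/kg at 15 min intervals (0.24 mg/kg total); paw withdrawal thresholds tested after i.p. drug on days 1–2 post-fentanyl.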

[14] = Substrate activity at P-glycoprotein (unknown origin) in MDCK-MDR1 cells assessed as efflux ratio of apparent permeability across basolateral to apical over apical to basolateral side measured after 90 mins by LC-MS/MS analysis; assay type: ADME, cell-based, Canis lupus familiaris; conditions: dog, mdck-mdr1, 1.5 h; in short: as §3
[15] = target: T1, Lysophosphatidic acid receptor 5; experiment: Antagonist activity at human LPA5 receptor expressed in RH7777 cells assessed as inhibition of EC80 concentration of LPA-induced cAMP accumulation preincubated for 30 mins followed by Eu-cAMP tracer addition and measured after 1 hr by TR-FRET assay; assay type: functional, cell-based; in short: as §5
[16] = Effect on locomotory activity in CCI surgery-neuropathic pain induced Sprague-Dawley rat model at 17.8 mg/kg, ip measured for 60 mins by infrared motion-sensor analysis; assay type: toxicity, organism-based; conditions: in vivo, 1 h; in short: as §1
[17] = target: Lysophosphatidic acid receptor 1 (Homo sapiens) (UniProt Q92633); experiment: Antagonist activity at human LPA1 receptor expressed in CHO cells assessed as inhibition of LPA-induced calcium mobilization at 10 uM incubated for 15 mins by FLIPR analysis relative to control; assay type: functional, cell-based; in short: as §2
Lysophosphatidic acid receptor 1 (Homo sapiens), sequence (Q92633 whole entry): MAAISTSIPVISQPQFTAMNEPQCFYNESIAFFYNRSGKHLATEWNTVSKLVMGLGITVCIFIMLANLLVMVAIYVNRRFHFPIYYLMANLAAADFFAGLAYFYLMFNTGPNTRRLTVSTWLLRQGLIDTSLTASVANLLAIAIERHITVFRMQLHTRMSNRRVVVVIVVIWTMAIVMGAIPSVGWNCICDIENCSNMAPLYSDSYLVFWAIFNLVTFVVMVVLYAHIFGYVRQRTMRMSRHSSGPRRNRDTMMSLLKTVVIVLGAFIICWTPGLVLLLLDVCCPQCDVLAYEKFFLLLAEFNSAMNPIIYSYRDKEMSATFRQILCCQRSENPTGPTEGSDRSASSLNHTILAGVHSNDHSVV

[18] = system: Rattus norvegicus; experiment: Antiallodynic activity in CCI surgery neuropathic pain induced ip dosed Sprague-Dawley rat hyperalgesia model assessed as reduction in mechanical allodynia by measuring reduction in paw threshold measured after 10 days; assay type: functional, organism-based; conditions: dose 3.2-17.8 mg/kg, time 10.0 day
In short: (§6)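 Male Sprague-Dawley rats (n=6), ketamine/xylazine anesthesia; four chromic gut ligatures ~1 mm apart around the right sciatic nerve. Drugs i.p. in DMSO/emulphor/saline (AS2717638 in propylene glycol vehicle), single or cumulative dosing with paw withdrawal threshold (cut-off 26 g) measured every 30 min.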

[19] = target: Lysophosphatidic acid receptor 2 (Homo sapiens) (UniProt Q9HBW0); experiment: Antagonist activity at human LPA2 receptor expressed in CHO cells assessed as inhibition of LPA-induced calcium mobilization at 10 uM incubated for 15 mins by FLIPR analysis relative to control; assay type: functional, cell-based; in short: as §2
Lysophosphatidic acid receptor 2 (Homo sapiens), sequence (Q9HBW0 whole entry): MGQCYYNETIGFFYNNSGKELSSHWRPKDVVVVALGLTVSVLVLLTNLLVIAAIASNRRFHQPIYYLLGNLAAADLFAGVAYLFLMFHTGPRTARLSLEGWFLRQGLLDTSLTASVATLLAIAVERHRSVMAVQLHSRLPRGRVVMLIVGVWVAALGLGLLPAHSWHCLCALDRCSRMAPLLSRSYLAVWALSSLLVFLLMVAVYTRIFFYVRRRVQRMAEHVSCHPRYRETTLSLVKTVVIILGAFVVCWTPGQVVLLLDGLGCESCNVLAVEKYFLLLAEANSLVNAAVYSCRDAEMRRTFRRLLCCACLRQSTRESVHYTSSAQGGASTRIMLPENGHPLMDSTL

[20] = system: Rattus norvegicus; experiment: Antiallodynic activity against CFA-induced Sprague-Dawley rat inflammatory pain model assessed as reduction in paw withdrawal threshold at 17.8 mg/kg measured after 5 hrs; assay type: functional, organism-based
In short: (§7)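 Adult male Sprague-Dawley rats (230–280 g, n=6/group); 0.1 ml CFA injected into right hind paw. Compounds i.p. (1–2 ml/kg) in 20% DMSO/10% emulphor/saline; AS2717638 in 30% propylene glycol vehicle. Mechanical paw withdrawal threshold (cut-off 26 g) measured every 30 min after single dose; two-way ANOVA, mean ± SEM.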

[21] = system: Rattus norvegicus; experiment: Antiallodynic activity against CFA-induced Sprague-Dawley rat inflammatory pain model assessed as reduction in paw withdrawal threshold at 32 mg/kg measured after 2 hrs; assay type: functional, organism-based; in short: as §7
[22] = system: Rattus norvegicus; experiment: Antiallodynic activity against CFA-induced mechanical allodynia Sprague-Dawley rat model assessed as reduction paw threshold pain measured at 32 mg/kg, ip; assay type: functional, organism-based; conditions: time 2.0 hrs, TDE = time-dependent effect; in short: as §7
[23] = system: Rattus norvegicus; experiment: Antinociceptive activity in CCI surgery-neuropathic pain induced Sprague-Dawley rat model assessed as reduction in paw threshold pain measured at 32 mg/kg, ip; assay type: functional, organism-based; conditions: time 2.0 hrs, TDE = time-dependent effect; in short: as §6
[24] = organism: Rattus norvegicus; experiment: Antiallodynic activity against CFA-induced mechanical allodynia Sprague-Dawley rat model assessed as reduction paw threshold pain measured after 2 hrs; assay type: functional, organism-based; conditions: dose 32.0 mg/kg; in short: as §7
[25] = organism: Homo sapiens; experiment: Selectivity ratio of IC50 for antagonist activity at human LPA5 receptor expressed in RH7777 cells assessed as inhibition of LPA-induced cAMP accumulation to IC50 for antagonist activity at human LPA5 receptor expressed in RH7777 cells assessed as inhibition of LPA-induced calcium mobilization; assay type: cell-based
[26] = organism: Rattus norvegicus; experiment: Antinociceptive activity in CCI surgery-neuropathic pain induced Sprague-Dawley rat model assessed as reduction in paw threshold pain measured after 2 hrs; assay type: functional, organism-based; conditions: dose 32.0 mg/kg; in short: as §6

Compound	IC50 [1] [nM]	inhibition [7] [%]	Activity [8]	inhibition [10] [%]	IC50 [15] [nM]	other results
C#CC1CCN(C(=O)c2cn(-c3ccc4scc(C)c4c3)c(=O)c3cc(OC)c(OC)cc23)CC1	32	107	inactive	100	350	Activity [2]: Non-Toxic; concentration at 0.5 h [3]: 652 ng/mL; inhibition [4]: < 50%; solubility kinetic [5]: 19.5 µM (≈ 9.49 µg/mL); Papp [6]: 31.1 10^-6 cm/s; Activity [9]: 100%; inhibition [11]: < 50%; Activity [12]: 100%; Activity [13]: Active; Ratio [14]: 1.2; Activity [16]: Non-Toxic; inhibition [17]: < 50%; Activity [18]: Dose-Dependent Effect; inhibition [19]: < 50%; Activity [20]: Active
COc1cc2c(C(=O)N3CCCCC3)cn(-c3ccc4ccn(C)c4c3)c(=O)c2cc1OC	64	104	inactive	109	460	
COc1cc2c(C(=O)N3CCCCC3)cn(-c3noc4ccc(C)cc34)c(=O)c2cc1OC	36	108		102	210	Activity [21]: Active; Activity [22]: Tde; Activity [23]: Tde; Activity [24]: Dose-Dependent Effect; Ratio IC50 [25]: 5.8; Activity [26]: Dose-Dependent Effect
COc1cc2c(C(=O)N3CCC(F)CC3)cn(-c3ccc4scc(C)c4c3)c(=O)c2cc1OC	69	107	inactive	104	340	inhibition [4]: < 50%; solubility kinetic [5]: 96.4 µM (≈ 46.3 µg/mL); Papp [6]: 22.2 10^-6 cm/s; inhibition [11]: < 50%; Ratio [14]: 1.4; inhibition [17]: < 50%; inhibition [19]: < 50%; Activity [20]: Active
CCN1CCc2ccc(-n3cc(C(=O)N4CCC(F)CC4)c4cc(OC)c(OC)cc4c3=O)cc21	58	104		94	570	
COc1cc2c(C(=O)N3CCCCC3)cn(-c3ccc4occ(C)c4c3)c(=O)c2cc1OC	48	105	inactive	88	190	
COc1cc2c(C(=O)N3CCC(F)CC3)cn(-c3cccc(C(C)C)c3)c(=O)c2cc1OC	200	103	inactive	98	394	
COc1cc2c(C(=O)N3CCC(F)CC3)cn(-c3cccc(N(C)C)c3)c(=O)c2cc1OC	79	102	inactive	94	950	
COc1cc2c(C(=O)N3CCCCC3)cn(-c3cccc(N(C)C)c3)c(=O)c2cc1OC	87	104	inactive	89	790	
COc1cc2c(C(=O)N3CCC(F)CC3)cn(-c3ccc4occ(C)c4c3)c(=O)c2cc1OC	144	102	inactive	100	203	
